CHRM5 PAM = human M5 muscarinic receptor positive allosteric modulators, primary screen, CHO-K1 cells, Fluo-8 calcium fluorescence | Muscarinic acetylcholine receptor M5 (Homo sapiens), P08912 | CHO-K1 hM5, ACh EC20 PAM; 0% = ACh EC20, 100% = ACh EC100 | activation, % at 3 µM | 360,000 compounds, 0.3% hits;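 active means activation above the run cutoff, the mean activation of all test compounds plus 3 SD, cut at about 18% in these data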
Target sequence (P08912 whole entry, looked up): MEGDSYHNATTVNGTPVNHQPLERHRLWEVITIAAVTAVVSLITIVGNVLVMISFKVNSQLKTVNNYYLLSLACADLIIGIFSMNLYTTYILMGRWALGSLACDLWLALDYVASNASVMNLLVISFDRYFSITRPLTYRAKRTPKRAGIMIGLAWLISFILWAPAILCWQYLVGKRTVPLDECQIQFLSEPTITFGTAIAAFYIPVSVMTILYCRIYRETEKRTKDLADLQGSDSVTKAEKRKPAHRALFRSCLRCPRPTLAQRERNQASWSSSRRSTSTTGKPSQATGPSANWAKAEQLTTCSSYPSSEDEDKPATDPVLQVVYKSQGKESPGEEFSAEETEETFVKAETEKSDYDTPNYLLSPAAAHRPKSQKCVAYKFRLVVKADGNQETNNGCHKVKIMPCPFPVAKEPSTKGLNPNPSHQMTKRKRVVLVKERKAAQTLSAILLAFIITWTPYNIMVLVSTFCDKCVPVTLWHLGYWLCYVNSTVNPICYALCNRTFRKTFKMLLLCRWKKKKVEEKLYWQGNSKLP
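system = human M5 receptor in CHO-K1 cells | compound = one concentration, 3 µM final (nominal) | schedule = Post-acetylcholine fluorescence recording 140 s | signal = Fluo-8 calcium dye fluorescence, kinetic read | benchmarks = low control EC20 acetylcholine (0%), high control EC100 acetylcholine (100%) | repeats = singlicate, one well per test compound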
M5 ag = human M5 muscarinic receptor agonists, primary screen, CHO-K1 cells, Fluo-8 calcium fluorescence; Muscarinic acetylcholine receptor M5 (Homo sapiens), P08912; CHO-K1 hM5 cells; 0% DMSO wells, 100% maximal acetylcholine response; activation, % at 3 µM; 360,000 compounds, 0.19% hits;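 active means activation above the run's mean over test compounds plus 3 SD, cut at about 23% in these data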;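 further: signal is peak over basal fluorescence ratio across the kinetic read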
CHRM5 antagonist = human M5 muscarinic receptor antagonists, primary screen, CHO cells, Fluo-8 calcium fluorescence. 360,000 compounds, 0.59% hits. Muscarinic acetylcholine receptor M5 (Homo sapiens), P08912. inhibition, % at 3 µM. CHO-hM5 cells, ACh EC80;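 active means inhibition above a per-plate cutoff, the mean of that plate's test compounds plus 3 SD, cut at about 27% in these data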
M4 ag = human M4 muscarinic receptor agonists, primary screen, CHO-K1 cells, Fluo-8 calcium fluorescence. Muscarinic acetylcholine receptor M4 (Homo sapiens), P08173. CHO-K1 hM4/Gqi5; vehicle 0%, full acetylcholine response 100%. activation, % at 3 µM. 360,000 compounds, 0.14% hits. AID 624127, 2012;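 active means activation above the run mean over all test wells plus 3 SD, cut at about 32% in these data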;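 further: peak over basal fluorescence ratio per well then scaled between controls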
M4 PAM = human M4 muscarinic receptor positive allosteric modulators, primary screen, CHO-K1 cells, Fluo-8 calcium fluorescence; Muscarinic acetylcholine receptor M4 (Homo sapiens), P08173; CHO-K1 hM4/Gqi5, ACh EC20; 0% = ACh EC20, 100% = maximal ACh; activation, % at 3 µM; 360,000 compounds, 0.4% hits; AID 624126, 2012;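 active means activation above its plate's cutoff, the mean activation of sample wells plus 3 SD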
M4 antag = human M4 muscarinic receptor antagonists, primary screen, CHO cells, Fluo-8 calcium fluorescence | CHO-hM4 cells, ACh EC80 | Muscarinic acetylcholine receptor M4 (Homo sapiens), P08173 | 360,000 compounds, 0.73% hits | AID 624125, 2012 | inhibition, % at 3 µM;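 active means inhibition above its plate's cutoff, the mean inhibition of sample wells plus 3 SD, cut at about 27% in these data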
Hits are given with their value; . = inactive. Compounds with a hit are over-represented: about 1.8% of the library has one in this group of screens.

SMILES	CHRM5 PAM	M5 ag	CHRM5 antagonist	M4 ag	M4 PAM	M4 antag
CCOC(=O)c1c(S(=O)(=O)NCC(=O)Nc2cc(C)ccc2C)c(C)n(C)c1C	.	.	.	.	.	.
COc1cccc(NC(=O)C2(C)CCN2CCc2ccccc2)c1 (stereo not given)	.	.	.	.	.	.
O=C1NC(=O)/C(=C/C(=O)N2CCOCC2)S1	.	.	.	.	.	.
S=C(NCC1CCCO1)c1ccc(Br)cc1 (stereo not given)	.	.	.	.	.	.
CCN(CC)C(=O)C1=C(C)N(Cc2ccc(F)cc2)C(=O)C(CC(=O)NCCCN(C)C)C1 (stereo not given)	.	.	.	.	.	.
COc1cccc(/C=C/C(=O)OCC(=O)c2c[nH]c3ccccc23)c1	.	.	.	.	.	.
COc1ccccc1C(CNC(=O)C(C)(C)Oc1ccc(Cl)cc1)N1CCCC1 (stereo not given)	.	.	71.8	.	.	.
C=CC[C@@H](CC(=O)N(CCO)Cc1ccccc1)C(=O)NC[C@@H](OC(=O)[C@@H](CC=C)Cc1ccc(F)cc1)c1ccccc1	.	.	.	.	.	.
O=c1oc(-c2ccccc2F)nc2scc(-c3ccccc3)c12	.	.	.	.	.	.
O=C(CNC(=O)c1nc[nH]c1C(=O)N1CCc2ccccc2C1)OCc1ccccc1	.	.	27	.	.	29
CCN(CC)S(=O)(=O)c1ccc(C(=O)N2CCN(C(=O)c3ccco3)CC2)cc1	.	.	.	.	.	.
COc1cccc(OC)c1-c1cnc(NC(C)=O)cn1	.	.	.	.	.	.
COc1ccc(S(=O)(=O)N2CCC(N3CCN(Cc4ccccc4)CC3)CC2)cc1	.	.	45	.	.	46
CC1(C)CC(=O)c2cc(C(=O)N3CCCC(C)(C)C3)c(=O)n(-c3ccccc3)c2C1	.	.	.	.	.	.
NS(=O)(=O)c1ccc(CCNC(=O)Cc2ccc(Cl)cc2)cc1	.	.	.	.	.	.
COc1cc(C(=O)Nc2scc(-c3ccc(C)cc3)c2C(=O)O)cc(OC)c1OC	.	.	.	.	.	62
Cc1ccc(-c2c[n+](CC(=O)N3c4ccccc4Sc4ccccc43)c3n2CCC3)cc1	.	.	100	.	.	99
Cc1cc([N+](=O)[O-])nn1CC(=O)N/N=C/c1ccccc1O	.	.	.	.	.	.
Cc1ccsc1C(=O)NCC(C)(C)N1CCOCC1	22	.	.	.	.	.
COc1ccccc1CNc1ccc([N+](=O)[O-])cc1C	.	.	33	.	.	.
Cc1nc2ccccc2n1S(=O)(=O)c1cc(C(=O)O)ccc1Cl	.	.	.	.	.	.
COc1ncccc1C(=O)Nc1c(-c2ccccc2)[nH][nH]c1=O	.	.	.	.	.	39.1
COc1ccc(S(=O)(=O)CCc2nnc(NC(=O)c3cccs3)s2)cc1	.	.	.	.	.	.
COC(=O)C1CCN(S(=O)(=O)c2c[nH]c(=O)[nH]c2=O)CC1	.	.	.	.	.	.
CC(C)(Oc1ccc(Cl)cc1)C(=O)Nc1cccc(S(=O)(=O)NC2=NCCC2)c1	.	.	.	.	.	.
SMILES	CHRM5 PAM	M5 ag	CHRM5 antagonist	M4 ag	M4 PAM	M4 antag
Cc1ccc(C(=O)NNC(=S)NC(=O)c2ccc(Cl)cc2Cl)cc1	.	77	.	160	.	36
CCC(=O)C1CCCN(C(=O)CCc2nnc(C3(c4ccc(Cl)cc4)CCC3)o2)C1 (stereo not given)	.	.	.	.	21	.
COc1cc(OC)c(NS(=O)(=O)c2cc(C(=O)NCCCN3CCOCC3)ccc2C)cc1Cl	.	.	.	.	.	.
Clc1cccc2sc(N3CCCC3)nc12	.	.	.	.	.	.
CC12CCC3C(=CCc4cc(O)ccc43)C1CC(=NO)C2O (stereo not given)	.	24	.	.	.	.
CCCn1cnc2c(=O)oc3ccccc3c21	30.1	.	.	.	.	.
Cc1c(N=C/C=C/c2ccccc2)c(=O)n(-c2ccccc2)n1C	.	.	.	.	.	53
O=C(CN(Cc1ccco1)C(=O)c1ccc(F)cc1F)Nc1ccccc1C(F)(F)F	.	.	.	.	23	.
O=C(NCCCN1CCOCC1)c1ccc(Cl)c([N+](=O)[O-])c1	.	.	.	.	.	.
N#Cc1ccccc1Cn1cc(/C=C/[N+](=O)[O-])c2ccccc21	.	.	50	.	.	.
CCN1C(=NCCCCO)N[C@@H](c2cccc(F)c2)C(C(=O)OC)=C1C	.	.	.	.	23.1	.
O=C(COC(=O)C1(c2ccccc2)CC1)NNC(=O)c1ccccc1F	.	.	.	.	.	.
Cc1c(NC(=O)Nc2cccc(Cl)c2)c(=O)n(-c2ccccc2)n1C	.	.	.	.	.	.
CSc1nncc(-c2ccc(F)cc2)n1	.	.	.	33	.	.
O=C(OC1CCCC1)c1ccc(Cl)cc1Cl	.	.	.	.	.	.
Cc1ccc(C)c(NC(=O)COC(=O)c2ccc(S(=O)(=O)N3CCCCC3)cc2)c1	.	.	.	.	.	.
COc1ccc(C(=O)NNC(=S)NC(=O)c2cccnc2)cc1	.	.	.	.	.	.
Cc1oc2c(CN3CCCC3)c(O)ccc2c(=O)c1-c1ccc(Br)cc1	.	.	.	.	.	70
Cc1nn(CC(=O)N2CCc3ccccc3C2)c(C)c1Cl	21.3	.	.	.	.	.
Clc1cccc2sc(N3CCOCC3)nc12	26	.	.	.	.	.
S=C(NCCCN1CCOCC1)N(Cc1ccccc1)Cc1ccccc1	.	.	30.5	.	.	.
CC(=C/c1ccc(C(C)C)cc1)/C=N/NC(=O)Cn1nnnc1N	.	.	30	.	.	.
COc1ccc(-c2cc(C(=O)N3CCCCCC3)c3ccccc3n2)c(OC)c1	.	.	.	.	.	.
C=CCNC(=O)c1cc2cc(Cl)ccc2nc1N	.	.	.	.	.	.

Assay outcomes: PubChem BioAssay, The Scripps Research Institute Molecular Screening Center
